Assay results published in publication PMC3309561 (Biochimica et biophysica acta, 2010).

Tested on: 15 base pair duplex DNA
Experiment: Near-UV circular dichroism / UV absorbance titration of duplex DNA with peptide
Format: binding
Settings: UV absorbance spectra during titration of duplex DNA, room temperature
In short: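 15 bp duplex DNA at 1.66 µM (typically 1–2 µM) was titrated at room temperature with small additions of a 5 mg/ml peptide stock. UV absorbance was acquired at the same time as the near-UV CD, in a 10 mm cell from 340 to 220 nm, across increasing peptide/DNA molar ratios. Uncorrected spectra show light scattering; zeroed spectra (340 nm) track 260 nm absorbance.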

- Turbidity (light scattering) above 310 nm of DNA with peptide: absence of turbidity
Substance: GIGKFLHSAKKFGKAFVGEIMNS-NH2 [Magainin 2 amide]
